Results on six molecules are retold here after ChEMBL document CHEMBL2429736, “Calix[4]arene methylenebisphosphonic acids as inhibitors of protein tyrosine phosphatase 1B” (Bioorg Med Chem Lett, 2013).

In assay [1] the target is T1, Tyrosine-protein phosphatase non-receptor type 11 (Homo sapiens, UniProt Q06124).
T1 sequence (Q06124 whole entry): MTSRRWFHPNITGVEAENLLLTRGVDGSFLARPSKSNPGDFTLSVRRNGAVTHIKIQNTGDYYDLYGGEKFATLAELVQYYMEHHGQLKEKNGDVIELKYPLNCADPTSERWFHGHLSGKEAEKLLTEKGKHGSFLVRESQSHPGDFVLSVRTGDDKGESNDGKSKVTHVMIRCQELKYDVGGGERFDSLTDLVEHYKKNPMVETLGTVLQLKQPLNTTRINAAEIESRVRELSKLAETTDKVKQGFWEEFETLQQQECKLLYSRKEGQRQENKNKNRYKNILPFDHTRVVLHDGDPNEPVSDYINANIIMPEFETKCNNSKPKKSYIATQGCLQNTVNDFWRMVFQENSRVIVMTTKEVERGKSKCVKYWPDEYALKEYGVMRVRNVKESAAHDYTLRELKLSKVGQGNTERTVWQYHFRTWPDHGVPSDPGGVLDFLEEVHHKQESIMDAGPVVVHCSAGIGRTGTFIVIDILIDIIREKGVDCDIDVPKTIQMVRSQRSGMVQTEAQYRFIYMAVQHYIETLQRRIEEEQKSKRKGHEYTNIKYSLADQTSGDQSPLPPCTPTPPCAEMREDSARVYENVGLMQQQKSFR
Put plainly: Inhibition of SHP2 (unknown origin) assessed as p-nitrophenyl phosphate conversion to p-nitrophenol after 10 mins by spectrophotometric analysis. In outline: (§1)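 p-Nitrophenyl phosphate substrate at 2 mM for TC-PTP and LAR, 1 mM for PTPbeta, 5 mM for CD45, 7 mM for SHP2. p-Nitrophenol release followed. IC50 read from dose-dependent curve as the concentration giving 50% activity after 10 min incubation.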

Assay [2] addresses T2, Tyrosine-protein phosphatase non-receptor type 1 (Homo sapiens, UniProt P18031).
T2 sequence (P18031 whole entry): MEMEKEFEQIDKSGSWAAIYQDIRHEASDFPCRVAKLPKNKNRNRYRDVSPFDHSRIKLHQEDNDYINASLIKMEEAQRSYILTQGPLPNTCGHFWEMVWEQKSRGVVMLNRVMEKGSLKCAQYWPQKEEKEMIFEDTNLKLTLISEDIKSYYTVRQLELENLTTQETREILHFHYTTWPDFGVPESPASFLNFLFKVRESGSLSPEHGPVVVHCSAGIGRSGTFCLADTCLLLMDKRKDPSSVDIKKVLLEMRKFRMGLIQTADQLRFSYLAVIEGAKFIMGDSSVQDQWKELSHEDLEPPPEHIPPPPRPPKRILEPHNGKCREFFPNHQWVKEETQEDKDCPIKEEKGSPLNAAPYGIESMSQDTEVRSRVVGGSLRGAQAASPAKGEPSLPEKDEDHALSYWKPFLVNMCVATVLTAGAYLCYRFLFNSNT
Kind of assay: Reversible inhibition of recombinant full length PTP1B (unknown origin) assessed as p-nitrophenyl phosphate conversion to p-nitrophenol after 10 mins by spectrophotometric analysis. The method in brief:
(§2)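 Recombinant full-length PTP1B (5 nM final) in 50 mM Bis-Tris pH 7.2, 100 mM NaCl, 1 mM DTT, 2 mM EDTA, 1 vol % DMSO, 2 mM p-nitrophenyl phosphate plus inhibitor. Mixture preincubated 5 min at 37 C, started by adding enzyme. p-Nitrophenol release followed. IC50 taken from dose-response curve as 50% activity loss after 10 min.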

The species entered for assay [3] is Homo sapiens. Put plainly: Selectivity ratio of IC50 for TCPTP (unknown origin) to IC50 for recombinant full length PTP1B (unknown origin).
The target in assay [4] is T2, Tyrosine-protein phosphatase non-receptor type 1. Put plainly: Inhibition of recombinant full length PTP1B (unknown origin) assessed as p-nitrophenyl phosphate conversion to p-nitrophenol after 10 mins by spectrophotometric analysis. In outline: as §2
Assay [5] addresses T3, Tyrosine-protein phosphatase non-receptor type 2 (Homo sapiens) (UniProt P17706).
T3 sequence (whole entry): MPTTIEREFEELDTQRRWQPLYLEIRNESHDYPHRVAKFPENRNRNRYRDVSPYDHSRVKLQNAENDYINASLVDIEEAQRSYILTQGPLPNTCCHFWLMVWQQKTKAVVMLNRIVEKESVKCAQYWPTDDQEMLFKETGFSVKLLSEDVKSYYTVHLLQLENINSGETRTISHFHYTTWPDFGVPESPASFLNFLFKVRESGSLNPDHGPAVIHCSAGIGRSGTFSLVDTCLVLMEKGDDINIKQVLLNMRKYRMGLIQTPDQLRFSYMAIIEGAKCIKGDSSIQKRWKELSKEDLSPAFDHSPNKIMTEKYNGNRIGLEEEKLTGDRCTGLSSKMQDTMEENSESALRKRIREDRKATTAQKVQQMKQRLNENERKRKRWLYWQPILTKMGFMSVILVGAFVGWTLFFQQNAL
Put plainly: Inhibition of TCPTP (unknown origin) assessed as p-nitrophenyl phosphate conversion to p-nitrophenol by spectrophotometric analysis. The note with it: TDE = time-dependent effect.

The target of assay [6] is T2, Tyrosine-protein phosphatase non-receptor type 1. Put plainly: Inhibition of recombinant truncated PTP1B (unknown origin) using pTyr1146 as substrate assessed as inorganic phosphate level after 20 mins by spectrophotometric analysis. The method in brief:
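Truncated recombinant PTP1B (40 nM) with 0.075 mM pTyr1146 in 50 mM Bis-Tris pH 7.2, 1.1 mM DTT, 0.1 M NaCl, 1 mM EDTA. Reaction started with enzyme, run 20 min at 37 C, stopped with malachite green, held 10 min at 37 C. Phosphate read at 620 nm against standard curve, corrected for no-enzyme, no-substrate and inhibitor blanks.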

The target in assay [7] is Receptor-type tyrosine-protein phosphatase F (Homo sapiens, UniProt P10586). Put plainly: Inhibition of LAR (unknown origin) assessed as p-nitrophenyl phosphate conversion to p-nitrophenol after 10 mins by spectrophotometric analysis. The method in brief: as §1
Sequence of Receptor-type tyrosine-protein phosphatase F (P10586 whole entry): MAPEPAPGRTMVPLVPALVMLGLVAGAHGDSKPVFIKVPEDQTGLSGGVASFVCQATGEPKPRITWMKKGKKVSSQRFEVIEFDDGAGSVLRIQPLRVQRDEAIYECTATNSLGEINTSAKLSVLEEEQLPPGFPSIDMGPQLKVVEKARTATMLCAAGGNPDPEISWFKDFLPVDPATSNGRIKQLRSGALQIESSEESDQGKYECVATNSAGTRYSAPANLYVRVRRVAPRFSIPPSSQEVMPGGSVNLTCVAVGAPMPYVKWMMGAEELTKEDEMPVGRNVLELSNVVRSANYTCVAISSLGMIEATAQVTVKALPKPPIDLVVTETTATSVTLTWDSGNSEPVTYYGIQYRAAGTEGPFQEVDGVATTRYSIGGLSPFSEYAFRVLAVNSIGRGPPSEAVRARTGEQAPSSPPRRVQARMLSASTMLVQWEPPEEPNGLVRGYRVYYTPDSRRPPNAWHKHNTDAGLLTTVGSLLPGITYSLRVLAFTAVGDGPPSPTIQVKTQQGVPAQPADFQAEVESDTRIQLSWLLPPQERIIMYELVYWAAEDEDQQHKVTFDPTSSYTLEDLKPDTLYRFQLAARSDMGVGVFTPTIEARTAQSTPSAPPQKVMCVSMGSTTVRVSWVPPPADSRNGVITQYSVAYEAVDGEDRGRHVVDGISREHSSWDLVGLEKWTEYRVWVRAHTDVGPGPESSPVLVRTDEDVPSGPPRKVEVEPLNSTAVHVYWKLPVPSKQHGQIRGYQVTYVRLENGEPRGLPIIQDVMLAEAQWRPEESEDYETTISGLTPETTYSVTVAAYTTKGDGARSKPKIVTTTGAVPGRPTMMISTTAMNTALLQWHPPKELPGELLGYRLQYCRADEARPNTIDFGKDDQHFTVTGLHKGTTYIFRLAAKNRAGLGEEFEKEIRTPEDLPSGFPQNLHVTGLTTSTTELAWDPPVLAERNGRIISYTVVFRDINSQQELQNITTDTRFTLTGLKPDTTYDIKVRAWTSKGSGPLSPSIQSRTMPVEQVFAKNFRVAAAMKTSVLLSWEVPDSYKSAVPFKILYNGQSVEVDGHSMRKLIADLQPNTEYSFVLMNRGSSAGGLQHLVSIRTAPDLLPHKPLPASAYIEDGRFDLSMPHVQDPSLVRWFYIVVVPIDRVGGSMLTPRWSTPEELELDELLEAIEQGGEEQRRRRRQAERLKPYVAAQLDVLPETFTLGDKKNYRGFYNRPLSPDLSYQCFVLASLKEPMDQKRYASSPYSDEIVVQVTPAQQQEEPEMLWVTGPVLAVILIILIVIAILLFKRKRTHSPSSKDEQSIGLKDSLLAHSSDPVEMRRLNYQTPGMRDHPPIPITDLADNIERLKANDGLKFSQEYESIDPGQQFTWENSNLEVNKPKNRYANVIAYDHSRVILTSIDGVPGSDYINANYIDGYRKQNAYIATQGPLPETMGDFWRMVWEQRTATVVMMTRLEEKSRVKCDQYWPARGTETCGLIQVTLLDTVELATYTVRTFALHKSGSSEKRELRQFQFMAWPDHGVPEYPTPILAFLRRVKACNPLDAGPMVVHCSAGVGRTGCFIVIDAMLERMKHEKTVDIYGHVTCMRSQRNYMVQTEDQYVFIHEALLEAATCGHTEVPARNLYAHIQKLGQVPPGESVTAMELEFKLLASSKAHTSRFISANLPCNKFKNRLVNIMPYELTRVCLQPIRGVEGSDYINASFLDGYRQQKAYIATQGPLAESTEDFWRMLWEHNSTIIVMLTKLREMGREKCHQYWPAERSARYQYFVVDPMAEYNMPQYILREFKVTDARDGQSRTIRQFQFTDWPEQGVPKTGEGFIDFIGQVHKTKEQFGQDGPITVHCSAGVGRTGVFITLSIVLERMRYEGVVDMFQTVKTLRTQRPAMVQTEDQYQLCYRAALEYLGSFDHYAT
Assay [8] addresses T4, Tyrosine-protein phosphatase non-receptor type 1 (Homo sapiens) (UniProt P18031).
T4 sequence (whole entry): T2 sequence (P18031 whole entry)
Put plainly: Inhibition of recombinant full length PTP1B (unknown origin) assessed as p-nitrophenyl phosphate conversion to p-nitrophenol by spectrophotometric analysis. The note with it: TDE = time-dependent effect. In outline: as §2

Assay [9] deals with T5, Tyrosine-protein phosphatase non-receptor type 2 (Homo sapiens, UniProt P17706).
T5 sequence (P17706 whole entry): T3 sequence (whole entry)
Kind of assay: Inhibition of TCPTP (unknown origin) assessed as p-nitrophenyl phosphate conversion to p-nitrophenol after 10 mins by spectrophotometric analysis. The method in brief:
as §1

The target in assay [10] is T2, Tyrosine-protein phosphatase non-receptor type 1. Kind of assay: Competitive inhibition of recombinant full length PTP1B (unknown origin) assessed as p-nitrophenyl phosphate conversion to p-nitrophenol by Lineweaver-Burk plot analysis.
In assay [11] the target is T6, Receptor-type tyrosine-protein phosphatase C (Homo sapiens, UniProt P08575).
T6 sequence (P08575 whole entry): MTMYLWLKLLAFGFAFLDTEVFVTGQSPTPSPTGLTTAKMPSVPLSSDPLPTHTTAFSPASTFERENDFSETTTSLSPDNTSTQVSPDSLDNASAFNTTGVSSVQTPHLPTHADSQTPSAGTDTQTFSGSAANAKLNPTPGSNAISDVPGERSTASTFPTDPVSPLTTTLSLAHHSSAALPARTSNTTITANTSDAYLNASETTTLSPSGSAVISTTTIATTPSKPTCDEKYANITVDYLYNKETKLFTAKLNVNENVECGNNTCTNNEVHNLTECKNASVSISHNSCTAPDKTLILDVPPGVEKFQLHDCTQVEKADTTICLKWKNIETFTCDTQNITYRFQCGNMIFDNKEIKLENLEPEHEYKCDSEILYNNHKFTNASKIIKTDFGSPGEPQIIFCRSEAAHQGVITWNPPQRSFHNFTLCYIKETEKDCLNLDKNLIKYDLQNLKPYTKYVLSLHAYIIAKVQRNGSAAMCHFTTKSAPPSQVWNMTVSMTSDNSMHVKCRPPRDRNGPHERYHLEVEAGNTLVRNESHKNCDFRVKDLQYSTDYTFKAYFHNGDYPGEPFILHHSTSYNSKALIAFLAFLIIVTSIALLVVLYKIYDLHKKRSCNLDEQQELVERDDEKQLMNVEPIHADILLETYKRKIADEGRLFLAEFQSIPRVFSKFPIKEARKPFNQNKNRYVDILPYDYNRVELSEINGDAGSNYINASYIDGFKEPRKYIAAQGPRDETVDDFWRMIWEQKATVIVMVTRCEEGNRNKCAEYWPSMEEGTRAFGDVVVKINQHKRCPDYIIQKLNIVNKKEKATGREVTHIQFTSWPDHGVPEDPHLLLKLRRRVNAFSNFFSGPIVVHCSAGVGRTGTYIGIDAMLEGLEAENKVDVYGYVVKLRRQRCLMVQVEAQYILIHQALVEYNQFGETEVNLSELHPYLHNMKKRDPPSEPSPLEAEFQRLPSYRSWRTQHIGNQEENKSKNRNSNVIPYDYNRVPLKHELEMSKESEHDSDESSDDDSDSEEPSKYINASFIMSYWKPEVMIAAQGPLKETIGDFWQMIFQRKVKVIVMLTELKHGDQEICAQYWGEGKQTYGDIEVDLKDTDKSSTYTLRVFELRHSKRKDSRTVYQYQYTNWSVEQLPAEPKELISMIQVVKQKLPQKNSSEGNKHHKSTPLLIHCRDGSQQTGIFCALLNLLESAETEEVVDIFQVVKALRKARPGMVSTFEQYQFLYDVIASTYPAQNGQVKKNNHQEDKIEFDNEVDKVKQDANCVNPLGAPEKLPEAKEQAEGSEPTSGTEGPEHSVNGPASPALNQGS
Kind of assay: Inhibition of CD45 (unknown origin) assessed as p-nitrophenyl phosphate conversion to p-nitrophenol after 10 mins by spectrophotometric analysis. In outline: as §1

For assay [12], the species on record is Homo sapiens. Put plainly: Selectivity ratio of IC50 for CD45 (unknown origin) to IC50 for recombinant full length PTP1B (unknown origin).
In assay [13] the target is Receptor-type tyrosine-protein phosphatase beta (Homo sapiens, UniProt P23467). Kind of assay: Inhibition of PTPbeta (unknown origin) assessed as p-nitrophenyl phosphate conversion to p-nitrophenol after 10 mins by spectrophotometric analysis. In outline:
as §1

Assay [14] has as its target T4, Tyrosine-protein phosphatase non-receptor type 1 (Homo sapiens). Put plainly: Inhibition of recombinant full length PTP1B (unknown origin) assessed as p-nitrophenyl phosphate conversion to p-nitrophenol up to 20 uM after 10 mins by spectrophotometric analysis. In outline:
as §2

For assay [15] the target is unchanged. As to conditions: 50 uM.

Molecules are shown by their SMILES. pIC50, pKi: −log10 of the molar value. Activity calls are given as the source filed them. No cut-off for these calls is given here.

Sequence of Receptor-type tyrosine-protein phosphatase beta (P23467 whole entry): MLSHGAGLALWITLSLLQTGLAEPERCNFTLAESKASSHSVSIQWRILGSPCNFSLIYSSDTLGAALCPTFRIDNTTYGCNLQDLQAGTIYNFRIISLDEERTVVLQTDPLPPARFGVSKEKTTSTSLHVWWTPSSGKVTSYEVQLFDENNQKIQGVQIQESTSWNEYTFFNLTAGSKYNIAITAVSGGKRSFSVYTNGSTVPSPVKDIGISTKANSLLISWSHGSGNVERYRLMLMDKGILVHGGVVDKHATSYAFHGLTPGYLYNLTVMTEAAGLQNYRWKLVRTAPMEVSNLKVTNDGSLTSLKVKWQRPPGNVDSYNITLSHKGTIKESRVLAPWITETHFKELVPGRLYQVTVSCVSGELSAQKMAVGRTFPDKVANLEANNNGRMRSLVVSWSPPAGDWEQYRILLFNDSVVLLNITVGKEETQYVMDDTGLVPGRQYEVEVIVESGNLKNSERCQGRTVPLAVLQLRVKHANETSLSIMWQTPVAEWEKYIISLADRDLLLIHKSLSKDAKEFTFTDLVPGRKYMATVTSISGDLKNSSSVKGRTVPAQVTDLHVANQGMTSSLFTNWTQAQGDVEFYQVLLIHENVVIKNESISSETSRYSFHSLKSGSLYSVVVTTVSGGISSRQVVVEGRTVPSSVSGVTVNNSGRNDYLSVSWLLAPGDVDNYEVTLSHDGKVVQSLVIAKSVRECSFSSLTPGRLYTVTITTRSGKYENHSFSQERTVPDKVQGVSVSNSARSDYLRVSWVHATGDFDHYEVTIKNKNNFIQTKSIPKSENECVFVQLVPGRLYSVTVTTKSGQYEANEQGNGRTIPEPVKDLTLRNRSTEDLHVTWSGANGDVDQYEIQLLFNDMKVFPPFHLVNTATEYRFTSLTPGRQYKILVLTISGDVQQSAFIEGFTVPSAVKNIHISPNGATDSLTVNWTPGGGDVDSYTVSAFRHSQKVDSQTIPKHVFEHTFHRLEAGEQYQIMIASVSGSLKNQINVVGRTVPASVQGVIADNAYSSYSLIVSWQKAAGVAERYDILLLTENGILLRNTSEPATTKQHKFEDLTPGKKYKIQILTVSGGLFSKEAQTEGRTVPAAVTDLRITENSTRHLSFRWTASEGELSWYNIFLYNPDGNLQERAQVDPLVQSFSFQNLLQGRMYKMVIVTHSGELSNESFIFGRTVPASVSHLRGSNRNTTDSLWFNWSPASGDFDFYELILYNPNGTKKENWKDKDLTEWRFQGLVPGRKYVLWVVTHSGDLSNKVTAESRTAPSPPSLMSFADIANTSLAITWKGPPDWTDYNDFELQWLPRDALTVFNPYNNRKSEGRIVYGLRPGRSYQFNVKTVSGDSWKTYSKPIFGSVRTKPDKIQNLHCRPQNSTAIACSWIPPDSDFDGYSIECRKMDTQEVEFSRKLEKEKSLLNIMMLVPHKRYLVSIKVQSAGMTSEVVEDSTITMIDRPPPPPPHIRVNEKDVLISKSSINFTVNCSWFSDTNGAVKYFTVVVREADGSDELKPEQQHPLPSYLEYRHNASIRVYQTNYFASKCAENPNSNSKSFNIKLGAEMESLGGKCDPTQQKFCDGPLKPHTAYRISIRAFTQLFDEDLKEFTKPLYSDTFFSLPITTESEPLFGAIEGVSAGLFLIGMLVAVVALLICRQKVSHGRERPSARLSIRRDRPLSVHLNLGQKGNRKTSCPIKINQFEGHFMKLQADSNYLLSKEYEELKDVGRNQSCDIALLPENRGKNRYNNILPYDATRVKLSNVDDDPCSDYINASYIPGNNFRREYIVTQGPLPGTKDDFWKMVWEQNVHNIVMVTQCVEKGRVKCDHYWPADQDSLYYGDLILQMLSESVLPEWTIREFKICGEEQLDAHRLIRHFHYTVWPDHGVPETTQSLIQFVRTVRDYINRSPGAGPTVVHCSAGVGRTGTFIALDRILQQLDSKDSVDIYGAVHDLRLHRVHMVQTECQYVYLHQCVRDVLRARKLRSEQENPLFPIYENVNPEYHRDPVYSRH

The term pIC50 denotes the negative decadic logarithm of the IC50, by convention in mol/L. What is called pKi is the negative decadic logarithm of the Ki, by convention in mol/L. Take `CCCOc1c2cccc1Cc1cc(C(P(=O)(O)O)P(=O)(O)O)cc(c1O)Cc1cccc(c1OCCC)Cc1cccc(c1O)C2`: the pIC50 in assay [1] is 5.74; in [4] it was 5.92; in [6], 5.43; in assay [7], less than 4.00; in assay [9] it was 5.03; in assay [11], 5.24. Further, the pIC50 in assay [13] is 4.89. Moreover, the negative logarithm of the Ki (pKi) is 6.13 in [2] and 6.01 in [10]. Further, the Ratio IC50 is 8 in the assay filed under Homo sapiens [3] and 4 in the assay filed under Homo sapiens [12]. For the same molecule, the inhibition result in assay [5] and in assay [8] was “tde” in each case.
In the case of `CCCOc1c2cccc1Cc1cc(C(P(=O)(O)O)P(=O)(O)O)cc(c1O)Cc1cccc(c1OCCC)Cc1cc(C(P(=O)(O)O)P(=O)(O)O)cc(c1O)C2`, the negative logarithm of the IC50 (pIC50) is 5.59 in assay [1]; 5.60 in assay [4]; 5.41 in assay [6]; less than 4.00 in [7]; 5.31 in assay [9]; 4.66 in [11].
Consider `CCCOc1c2cccc1Cc1cccc(c1O)Cc1cccc(c1OCCC)Cc1cccc(c1O)C2`, for which the inhibition result in assay [14] was “inactive”.
As to `CCCOc1c2cccc1Cc1cc(C(O)(P(=O)(O)O)P(=O)(O)O)cc(c1O)Cc1cccc(c1OCCC)Cc1cccc(c1O)C2`, the pIC50 in assay [1] was 5.47; in assay [4] it was 5.72; in [6] it was 5.39; in [7] it was no more than 4.00; in assay [9] it was 4.57; in assay [11], 5.08. Also, the pIC50 in assay [13] was 4.74. For the same molecule, the negative logarithm of the Ki (pKi) in assay [2] was 6.17. Moreover, the Ratio IC50 in the assay filed under Homo sapiens [3] was determined as 14; in the assay filed under Homo sapiens [12], 4. Also, the inhibition entry in assay [5] and in assay [8] was “tde” in each case.
Consider `NCCCC(O)(P(=O)(O)O)P(=O)(O)O`, for which, in [15], the inhibition result was “inactive”.
With `CCCOc1c2cccc1Cc1cc(C(O)(P(=O)(O)O)P(=O)(O)O)cc(c1O)Cc1cccc(c1OCCC)Cc1cc(C(O)(P(=O)(O)O)P(=O)(O)O)cc(c1O)C2`, the pIC50 in assay [1] was 5.04; in [4], 5.08; in assay [6] it was 5.14; in [7], less than 4.00; in [9], 4.66; in assay [11], 4.23. For the same molecule, in [13], the pIC50 is 4.92.
